Compound activity deposited in PubChem BioAssay by several laboratories.
A selection: hits, their analogues and other compounds. The true share with any hit is near 1%.
p-CIP stab down: lowers stability of the mouse p/CIP coactivator protein | Q05BA5 | F442A p/CIP-EGFP cells, EGFP fluorescence, 16 h | decrease of EGFP signal, % at 10 µM | hit rate 0.01% among 290,000;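 active = EGFP signal decrease of at least 30% at 10 µM or well 3 SD below plate mean, unless failing retest; inactive = the rest, including hits failing retest or dose response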
CTSL1 counter: counter-screen for PFM18AAP inhibitors: inhibitors of F. hepatica cathepsin L1 | recombinant F. hepatica cathepsin L1, Z-Leu-Arg-MCA fluorescence | inhibition, % at 5.96 µM | hit rate 0.49% among 300,000;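 active = inhibition above the mean of all tested compounds plus 3 SD, set per screening campaign, cut at about 17% in these data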;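 also: 0% = plate median of test compound wells and 100% = 1 µM Z-Phe-Ala-diazomethylketone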
Arrestin-AP2 inh: blocks beta-arrestin peptide binding to AP2 adaptin. FITC-arrestin peptide / GST-AP2 beads, flow cytometry; AP2 beta2 appendage carries R879A mutation. inhibition, % at 10 µM. hit rate 0.31% among 340,000;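 active = inhibition above a set limit, near 3 SD of compounds lacking own fluorescence, cut at about 54% in these data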;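 also: plate controls were DMSO wells for no effect and 5 µM unlabelled arrestin peptide for full effect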
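Material – GST-tagged AP2 beta2-adaptin appendage (R879A) on 4 µm glutathione beads · Probe or stimulus – fluorescein-tagged arrestin peptide at 50 nM final · Timing – 12 min plus 1 h, RT · Detection – bead flow cytometry, FITC channel · Read-out basis – inhibition as reduced fluorescein signal on beads, percent · Medium – PBS plus Tween 20 (0.05%) and BSA (0.1%)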
Lipid droplet: hepatic lipid droplet formation modulation. AML12 mouse hepatocytes, oleate lipid droplets, BODIPY imaging. inhibition, % at 6.5 µM. hit rate 0.4% among 240,000;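 active = lipid droplet intensity inhibited by at least 50%, with more than 500 cells counted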
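Technique: fluorescence imaging, 20x objective, two fields per well / Assay system: AML12 hepatocytes (mouse) / Measure: % inhibition of lipid droplet signal / Doses: 6.5 µM single-point dosing / Incubation: overnight exposure / Reagent: 100 µM oleic acid challenge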
Arr AP2 CP1: human beta-arrestin and AP2 interaction inhibition, cherry pick. shares compounds with Arrestin-AP2 inh. GST-AP2 beads, FITC arrestin peptide binding, flow cytometry; GST-fused beta2-adaptin appendage, R879A mutant. inhibition, % at 10 µM. hit rate 2% among 1,300;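 active = inhibition above a set limit, roughly 3 SD of non-fluorescent compound noise, cut at about 38% in these data; inactive = inhibition at or below that limit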;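 also: loss of bead fluorescence from 50 nM FITC arrestin peptide bound to appendage; 0% = negative control wells and 100% = excess unlabelled arrestin peptide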
GST-FITC bead: counter-screen for beta-arrestin AP2 inhibitors: GST-GSH bead binding. shares compounds with Arrestin-AP2 inh. GST-fluorescein binding to GSH beads, fluorescence. inhibition, % at 10 µM. hit rate 2% among 1,300. AID 588338;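 active = inhibition above 50%, about 3 SD of the inhibition seen with non-fluorescent compounds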;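 also: fluorescein maleimide labelled GST captured on 4 micron glutathione beads; higher means more loss of bead fluorescence from quenching or blocked binding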
The depositor's hits bear a star; / = not tested or not shown.

SMILES | p-CIP stab down | CTSL1 counter | Arrestin-AP2 inh | Lipid droplet | Arr AP2 CP1 | GST-FITC bead
Cc1ccc(S(=O)(=O)n2nc(-c3cccnc3)nc2N)cc1 | -12.9 | -0.5 | 1.2 | / | / | /
COc1ccc(S(=O)(=O)NCC2CCCN(Cc3cccc(C(C)=O)c3)C2)cc1 (stereo not drawn) | 4.6 | 0.1 | 61.8* | -11.5 | 4.7 | -0.9
O=[N+]([O-])c1csc2ccccc12 | / | / | -4.3 | / | / | /
COc1ccc(-c2n[nH]c(=S)n2Cc2ccccc2)cc1 | -9.5 | 1.9 | 55.7* | -2.2 | -21.5 | -7.2
N#Cc1nc(-c2ccco2)oc1NCc1ccc(F)cc1 | -5.9 | 4.6 | 71.8* | -8.5 | -7.8 | -2.8
CCCC(=O)OCCNc1cc(Sc2nc3ccccc3[nH]2)c2nonc2c1[N+](=O)[O-] | -4.6 | -2.1 | 54.6* | -13.8 | -0.4 | 6.6
O=C(Nc1cccc(S(=O)(=O)N2CCOCC2)c1)c1ccc(=O)[nH]c1 | / | / | -2.1 | / | -6.6 | 4.6
Cc1nn(-c2ccc(C(=O)N3CCN(S(=O)(=O)c4ccccc4C(F)(F)F)CC3)cc2)c(C)c1Cl | / | / | -2.5 | / | / | /
CCOC(=O)CN1C(=O)NC2NC(=O)NC21 (stereo not drawn) | -4.9 | -4.4 | 79.0* | / | 3.5 | -5.5
CC(=O)Nc1ccc(C(=O)COC(=O)c2cc(C)oc2C)c(F)c1 | / | / | 72.4* | / | -0.3 | -1.6
CC(C)(C)OC(=O)NC(=NCCCc1cn(CC(=O)N2CCN(C(=O)OC(C)(C)C)CC2)nn1)NC(=O)OC(C)(C)C | -3.0 | -9.6 | 1.1 | 13.4 | / | /
Cc1ccc(F)cc1CNC(=O)C1CCC(=O)N(CCc2ccccc2)C1 (stereo not drawn) | 0.6 | -2.7 | 1.9 | -46.1 | 5.1 | -2.3
COc1cccc(CC(=O)OC(C)C(=O)Nc2ncc(Cl)cc2Cl)c1 (stereo not drawn) | / | -3.4 | 16.6 | / | / | /
CCn1c(=O)n(CC)c2cc(N3CCCC3)c(NC(=O)c3ccccc3F)cc21 | 1.1 | -0.1 | 7.4 | 1.3 | -2.3 | -7.6
CCC1=NN2C(=N)/C(=C\c3cccn3-c3ccc(C)c(C)c3)C(=O)N=C2S1 | -11.3 | 3.1 | 2.6 | -1.0 | / | /
O=C(Cn1nc(Cl)nc1Cl)c1ccc(F)cc1 | 1.9 | -2.2 | -1.7 | -2.4 | / | /
Cn1c(/C(C#N)=C(\O)c2ccc(S(=O)(=O)N3CCCCC3)cc2)nc2ccccc21 | -5.5 | 5.7 | -3.6 | / | / | /
O=C(NC(Cc1ccc(F)cc1)C(=O)O)c1ccccc1 (stereo not drawn) | -11.9 | 1.2 | 3.2 | 13.1 | / | /
CCOC(=O)C1=C(CC)Nc2ccccc2N/C1=N\S(=O)(=O)c1cc(Br)ccc1Br | 7.1 | / | -10.1 | -33.2 | / | /
CCn1c(=O)n(CC)c2cc(N3CCCC3)c(NC(=O)c3ccccc3C)cc21 | -1.2 | 2.0 | 4.0 | -15.6 | 20.7 | -1.1
COc1ccc(-c2nc(CS(=O)CC(=O)NC3CCC(C)CC3)c(C)o2)cc1OC (stereo not drawn) | -5.7 | -0.3 | 54.5* | -3.7 | -10.7 | 0.1
CC(C)(CNC(=O)COc1ccccc1Cc1ccccc1)N1CCOCC1 | 21.1 | -3.1 | 6.7 | -1.9 | / | /
O=C(CSc1nc2ccccc2c(=O)n1Cc1ccc(F)cc1)NCc1cccs1 | 7.0 | -0.9 | 86.6* | -0.9 | 24.4 | 180.6*
COc1ccc(S(=O)(=O)NCC2CCCN(Cc3cccnc3)C2)cc1 (stereo not drawn) | -21.3 | -1.8 | 27.2 | 4.1 | / | /
COc1ccc(CC(=O)N2CCC(n3nccc3NC(=O)C3CCOC3)CC2)cc1 (stereo not drawn) | -9.9 | 0.1 | 63.8* | 9.4 | -12.9 | 7.1
SMILES | p-CIP stab down | CTSL1 counter | Arrestin-AP2 inh | Lipid droplet | Arr AP2 CP1 | GST-FITC bead
O=C(COc1ccc(F)cc1Cl)N1CCN(C(=O)c2cccs2)CC1 | / | / | -8.0 | / | / | /
CN(C)C1(CNC(=O)c2cccc(S(=O)(=O)Nc3ccc(Br)cc3)c2)CCCCC1 | / | -5.2 | -6.7 | / | 0.4 | 1.8
O=C(CSc1nnc(CNC(=O)c2ccc(F)cc2)o1)NCc1ccc(F)cc1 | -6.7 | 3.7 | -15.7 | 2.8 | / | /
CN1CCN(C2=C(Cl)C(=O)c3ccccc3C2=O)CC1 | / | / | 41.0 | / | / | /
COc1ccc(NC(=O)COC(=O)C2C3CC4OC(=O)C2C4C3)cc1 (stereo not drawn) | 8.4 | -2.6 | 10.7 | 7.3 | / | /
Cc1nnc(SCCn2c(N3CCN(C)CC3)nc3c2c(=O)[nH]c(=O)n3C)s1 | -12.2 | 0.8 | -4.7 | / | / | /
Cc1ccc2cc(CN(CCCN3CCOCC3)C(=O)NC3CCCCC3)c(=O)[nH]c2c1C | / | 3.6 | -3.5 | / | 1.2 | -10.3
CCOC(=O)c1c(NC(C)=O)sc2c1C1CCN2CC1 | / | -0.2 | 16.4 | / | / | /
O=C(Nc1c(Cl)cccc1Cl)c1ccc(-c2ccccc2)cc1 | 7.1 | 1.8 | 17.7 | / | / | /
CCNC(=S)Nc1ccc(C)c(S(=O)(=O)Nc2ccccc2OC)c1 | -5.9 | 3.8 | 36.0 | -0.8 | / | /
O=C(NCCc1ccc(C(F)(F)F)cc1)C1CCC(=O)N(CCc2cccc(F)c2)C1 (stereo not drawn) | -6.4 | -0.3 | -10.7 | -7.7 | / | /
COc1cc(NC(=O)n2ncc3cc(Cl)ccc32)cc(OC)c1 | -7.7 | -7.8 | 5.8 | -9.9 | / | /
Cc1ccc(NS(=O)(=O)c2cccc(C(=O)NCC3(N(C)C)CCCCC3)c2)cc1 | 11.6 | -1.0 | -4.9 | -4.3 | / | /
C=CCN1C(=O)/C(=C/c2ccc(-c3ccc(F)cc3)o2)SC1=S | -9.7 | -0.5 | 66.5* | 16.5 | 10.3 | 20.0
CN(NC(=O)COc1ccccc1)C1=NS(=O)(=O)c2ccccc21 | -6.0 | 1.5 | 61.8* | -1.6 | -0.5 | -7.2
O=C(Cn1nc(Cl)nc1Cl)c1ccccc1 | -6.0 | 2.5 | 54.9* | / | -0.7 | -1.1
COCCN(C(=O)COC(=O)/C(=C/c1ccccc1)NC(C)=O)c1c(N)n(Cc2ccccc2)c(=O)[nH]c1=O | 3.7 | / | 59.3* | 3.9 | 10.5 | -0.5
C/C(=N\Nc1ncnc2sc(C)c(C)c12)c1ccccn1 | -515.8 | 1.1 | -2.8 | -175.0 | / | /
Cc1nc(-c2ccccc2)nc(Cl)c1Cl | 3.0 | -3.2 | 6.1 | -7.7 | / | /
CCCCNC(=S)N(CCN(CC)CC)Cc1cc2cc3c(cc2[nH]c1=O)OCO3 | -8.2 | 0.5 | 14.2 | 2.0 | / | /
O=C(CSc1nc2ccc([N+](=O)[O-])cc2[nH]1)c1ccc2ccccc2c1 | -10.5 | -3.9 | 105.8* | / | -4.6 | 3.9
Oc1c(CNc2ccccc2)cc(COCc2ccccc2)c2cccnc12 | / | / | 55.4* | / | 4.2 | 0.9
O=C(Nc1cccc(S(=O)(=O)N2CCOCC2)c1)c1cc(=O)[nH]c2ccccc12 | / | / | 20.2 | / | 1.0 | -1.0
O=C(Cn1cc(SCc2ccccc2Cl)c2ccccc21)N1CCOCC1 | 1.3 | 0.1 | -12.8 | -11.5 | / | /
COc1ccc(CC(=O)N2CCC(n3nccc3NC(=O)C3CC3)CC2)cc1 | 14.0 | 2.1 | -6.1 | -17.7 | / | /
COc1ccc(/C=C/C(=O)OCC(=O)N2CCCC2)c(OC)c1 | / | / | 5.5 | / | / | /
